Screening data (PubChem)
Sampled rows, rich in hits. Any-hit rate of the full collection: about 3.2%.
Cneo AK release – Cryptococcus neoformans cell lysis inducers, primary screen, AK release luminescence, single concentration. hit rate 0.2% among 360,000. AID 651654, 2012. lysis activity, % at 15 µM. C. neoformans lysis, adenylate kinase release luminescence, 4 h; normalised: neutral wells 0, clomiphene wells 100;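 active = mean lysis activity across replicates of at least 80%, whatever share of replicates individually reach that level; inactive = mean lysis activity below 80%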
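Test system: log-phase Cryptococcus neoformans yeast cells. Input: 5 × 10^6 yeast cells/mL. Medium: fresh YPD growth medium. Doses: single dose. Incubation: static 4 h at 37 °C with compound, 1 h detection. Measured by: luminescent adenylate kinase detection reagent. Read-out: signal increase indicating cell lysis. Benchmarks: Clomiphene.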
PfHsp90 yeast 2 – growth inhibition of PfHsp90-expressing yeast, primary screen, antimalarial PfHsp90 inhibitor project, S. cerevisiae, BacTiter-Glo luminescence, single point, set 2 | hit rate 0.32% among 310,000 | AID 504621, 2011 | BacTiter-Glo ATP, 48 h; yeast lacking PDR1 and PDR3 efflux regulators | inhibition, % at 9.4 µM;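 active = every replicate shows inhibition above about 80%, whatever the replicate mean, limit read from the data; inconclusive = mean inhibition reaches the set limit but some replicate falls short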;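 note: 0% = DMSO neutral controls and 100% = 20 µM radicicol positive controls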
rRNA inh HTS – reduced GFP signal of wild-type E. coli, primary screen, bacterial rRNA inhibitor project, GFP/RFP fluorescence, OD600, single point. E. coli WT GFP vs humanized-ribosome RFP mutants, 24 h; hits give low values; DMSO median 0, no signal -100. GFP signal change (wild-type ribosome), % (test concentration not listed). hit rate 1.6% among 350,000;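 active = significant combined selectivity score with lowered wild-type GFP, culture density cut under 30%, mutant RFP and density less affected; inactive = any of these conditions unmet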
AF4-AF9 inh – inhibitors of AF4 peptide binding to AF9, primary screen, biochemical, AlphaScreen, biotin-AF4 peptide, FLAG-AF9, single point. inhibition, % at 10 µM. hit rate 0.47% among 350,000. Protein AF-9 (Homo sapiens), P42568;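 active = every replicate reaching a set inhibition limit, whatever the replicate mean, cut at about 25% in these data; inconclusive = mean inhibition reaches that limit but some replicates miss it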;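 note: 0% = plate neutral control median and 100% = total signal loss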
Target sequence (P42568 whole entry, looked up): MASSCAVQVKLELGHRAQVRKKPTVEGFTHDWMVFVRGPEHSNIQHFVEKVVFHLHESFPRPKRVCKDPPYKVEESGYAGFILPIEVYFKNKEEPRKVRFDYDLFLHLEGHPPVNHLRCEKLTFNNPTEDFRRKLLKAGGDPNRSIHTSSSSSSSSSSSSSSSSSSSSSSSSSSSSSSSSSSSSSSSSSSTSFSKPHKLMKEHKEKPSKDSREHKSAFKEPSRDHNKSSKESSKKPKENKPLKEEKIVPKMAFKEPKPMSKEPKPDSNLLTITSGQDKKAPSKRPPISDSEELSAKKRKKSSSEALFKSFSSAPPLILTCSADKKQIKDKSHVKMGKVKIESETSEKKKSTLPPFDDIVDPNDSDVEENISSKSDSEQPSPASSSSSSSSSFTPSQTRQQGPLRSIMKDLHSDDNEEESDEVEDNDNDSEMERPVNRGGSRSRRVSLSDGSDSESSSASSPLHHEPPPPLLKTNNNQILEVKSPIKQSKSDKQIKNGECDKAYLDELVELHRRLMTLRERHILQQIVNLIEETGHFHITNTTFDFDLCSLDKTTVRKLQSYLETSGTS
S100A4 inh HTS – inhibitors of S100A4-myosin IIA peptide binding, primary screen, biochemical, fluorescence polarization, TAMRA-MyoIIA peptide; Protein S100-A4 (Homo sapiens), P26447; inhibition, % at 10.7 µM; hit rate 0.14% among 360,000;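 active = mean inhibition of at least 70% across replicates, with every replicate also reaching that level; inconclusive = mean inhibition reaches 70% but some replicates fall short; inactive = mean inhibition below 70%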
Target sequence (P26447 whole entry, looked up): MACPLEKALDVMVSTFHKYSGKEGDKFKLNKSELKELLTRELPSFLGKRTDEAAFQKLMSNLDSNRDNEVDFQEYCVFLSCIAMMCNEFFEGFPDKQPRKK
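Test system – S100A4 monomer (human) · Compound – single-point compound testing · Schedule – 5 min incubation before reading · Probe or stimulus – TAMRA-labelled myosin IIA heavy-chain peptide probe, 5 nM · Benchmarks – neutral control DMSO, positive control TFP · Medium – Calcium-containing HEPES buffer, pH 7.2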
DENV2 CPE – inhibitors of DENV2 cytopathic effect, primary screen, cell-based, plate reader, single concentration; DENV2-infected cells, cytopathic effect rescue; CPE inhibition, % at 9.99 µM; hit rate 1.7% among 350,000; in the data active = CPE inhibition above about 20%, passing the limit was not always enough; inconclusive = no clear call, values can overlap the other calls; tested in BHK-21 cells;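 note: 0% = median of neutral control wells and 100% = median of positive control wells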
* marks the source's active call; other numbers are inactive results; u = inconclusive; x = no result shown; ! = not active in a repeat.

SMILES | Cneo AK release | PfHsp90 yeast 2 | rRNA inh HTS | AF4-AF9 inh | S100A4 inh HTS | DENV2 CPE
O=C(NCC1CCCCC1)[C@@H]1[C@@H](CO)[C@@H]2Cn3c(ccc(-c4ccncc4)c3=O)[C@H]1N2 | 0 | x | 1 | 0 | 4 | 10
CC(C)Oc1ccc(C(CC(=O)O)NC(=O)Cc2ccc(Cl)cc2)cc1 (configuration not stated) | 0 | -42 | 10 | 2 | -9 | 4
CCCNC(=O)N1CC2(CN(Cc3cccc(F)c3)C2)c2c([nH]c3cc(OC)ccc23)[C@H]1CO | x | x | -10 | 26* | 9 | 3
CC(C)NC(=O)Nc1ccc2c(c1)C(=O)N([C@@H](C)CO)C[C@@H](C)[C@@H](CN(C)C(=O)c1ccccc1)OCCCC[C@H](C)O2 | x | x | -2 | x | x | x
Cc1ccc(-c2ccc([C@H]3[C@@H](CO)N4CCCCN(C)C[C@H]34)cc2)cc1 | 46 | x | 0 | 14 | -5 | 27*
O=C1c2ccccc2C(=O)N1CCCc1c[nH]c2ccccc12 | -6 | -9 | x | x | x | x
COCC(=O)N(C)C[C@H]1Oc2cc(-c3ccccc3F)ccc2S(=O)(=O)N([C@H](C)CO)C[C@H]1C | 9 | x | 4 | 0 | 7 | 0
CC(C)N=c1scc(-c2cccs2)n1/N=C/c1ccc(O)c(O)c1O | x | 106* | x | x | x | x
COc1ccc(CNC(=O)CCS(=O)(=O)c2ccc3c(c2)NC(=O)CS3)cc1 | 0 | -17 | 0 | -5 | -4 | 35*
O=C(NN1C(=O)NC2(CCCCC2)C1=O)c1ccc(Cl)c(Cl)c1 | 0 | 1 | x | -1 | -1 | u
COc1ccc(CNC(=O)CN(c2cc(C)cc(C)c2)S(=O)(=O)c2c(C)noc2C)cc1 | 1 | -17 | 0 | 1 | 0 | u
Cc1cccc(-c2ccc([C@H]3[C@H]4CN(C(=O)c5cccnc5)CC(=O)N4[C@H]3CO)cc2)c1 | x | x | 1 | 36* | 28 | -1
CC=Cc1ccc2n(c1=O)C[C@@H]1[C@@H](CO)[C@H](C(=O)NCC)[C@H]2N1C(=O)Nc1cc(F)ccc1F (mixture of isomers) | 5 | x | 2 | -3 | -7 | 0
O=C(O)c1ccc(OCC(O)Cn2c3ccccc3c3ccccc32)cc1 (configuration not stated) | 1 | -7 | -46* | 2 | 0 | 4
c1ccc2c3c([nH]c2c1)-c1[nH]ncc1CC3 | 6 | -1 | x | x | x | x
CCN(CC)CCN(C(=O)c1ccc(C(=O)c2ccccc2)cc1)c1nc2c(OC)cccc2s1 | 4 | 4 | -34 | 27* | 5 | -4
CN(C)C(=O)C[C@H]1CC[C@H]2[C@@H](COc3ccc(NC(=O)c4ccc(F)c(F)c4)cc3C(=O)N2C)O1 | -6 | x | 0 | 0 | -16 | -7
COc1ccc(C(CNC(=O)c2cccc3cccnc23)N(C)C)cc1 (configuration not stated) | -1 | -5 | -3 | 0 | -4 | 46*
O=C(C[C@@H]1CC[C@H]2[C@@H](COC[C@@H](O)CN2Cc2cccc(Cl)c2)O1)N1CCOCC1 | -1 | x | -2 | -2 | 3 | 90*
C/C(=N\NC(=S)NC1CCCCC1)c1cccs1 | 11 | -62 | -26* | 3 | 3 | 16
O=C(Nc1ccc([N+](=O)[O-])cc1)NN1CCCCCC1 | -4 | x | -1.6* | -3 | -4 | 0
Cc1noc(C)c1NC(=O)N(C)C[C@@H]1Oc2cc(C#CCC3CCCC3)ccc2S(=O)(=O)N([C@H](C)CO)C[C@H]1C | -5 | x | -1 | u | -1 | 0
COc1ccc(C(C)=O)cc1CSc1nnnn1-c1ccc(O)cc1 | x | -5 | -48* | -4 | 1 | 1
COc1cc(CN2C[C@@H]3N[C@H](C2)C3c2ccc(-c3cccc(OC)c3)cc2)cc(OC)c1 (some centres not stated) | x | x | -61 | 26*! | -22 | 1
C[C@@H]1CN([C@@H](C)CO)S(=O)(=O)c2ccc(-c3ccccc3F)cc2O[C@H]1CN(C)C | 0 | x | -4 | -1 | -12 | 5
SMILES | Cneo AK release | PfHsp90 yeast 2 | rRNA inh HTS | AF4-AF9 inh | S100A4 inh HTS | DENV2 CPE
O=C(Nc1ccc(F)cc1)C1CCCN(S(=O)(=O)c2ccc3[nH]c(=O)ccc3c2)C1 (configuration not stated) | 5 | -32 | 13 | -2 | -3 | 115*
Cc1noc(C)c1S(=O)(=O)Nc1cccc2c1O[C@@H](CN(C)Cc1ccc(C(=O)O)cc1)[C@@H](C)CN([C@H](C)CO)C2=O | 3 | x | 3 | -8 | 3 | -13
CCCNC(=O)C[C@H]1CC[C@H]2[C@@H](COc3ccc(NC(=O)NCCC)cc3C(=O)N2C)O1 | x | x | 4 | 2 | 9 | -4
CCc1c(O)nc(SCC(=O)Nc2ccc(OC)cc2)n(C2CCCCC2)c1=O | 13 | -18 | x | x | x | x
Cc1nc2ccccc2c2c1CC(C(C)(Cl)Br)O2 (configuration not stated) | x | -7 | -30* | -14 | -7 | 0
Cc1cccc2cc(-c3ccccc3)c(-c3ccccc3)c[n+]12 | 12 | -6 | -42* | 8 | 2 | 1
CCC(=O)N1N=C(c2cccs2)CC1c1ccc(OC)cc1 (configuration not stated) | -2 | -24 | -1 | 12 | -4 | -3
CCNC(=O)C[C@@H]1CC[C@@H]2[C@H](COc3ccc(NC(=O)c4ccc(C(F)(F)F)cc4)cc3C(=O)N2C)O1 | -2 | x | -3 | -3 | -10 | -1
CN1C(=O)c2cc(NC(=O)C3CCCC3)ccc2OC[C@H]2O[C@H](CC(=O)NCCc3ccncc3)CC[C@@H]21 | x | x | 0 | u | -1 | 29*
COc1cc2c(cc1NC(=O)/C=C/c1ccc([N+](=O)[O-])cc1)oc1ccccc12 | -2 | 19 | 2 | -7 | -10 | 39*
CO[C@@H](CN(C)C(=O)c1ccccc1F)[C@H](C)CN([C@@H](C)CO)S(=O)(=O)c1ccc(Cl)cc1 | 0 | x | 2 | 1 | -1 | -2
COc1cccc(-c2cnc3c(c2)C(=O)N([C@H](C)CO)C[C@H](C)[C@@H](CN(C)C(C)=O)O3)c1 | 0 | x | 0 | -2 | 4 | 32*
O=C(CNC(=O)c1ccc(F)cc1)N/N=C/c1cc(Br)ccc1OC(=O)/C=C/c1ccco1 | x | -13 | -28* | 1 | -6 | -6
CCOc1ccccc1N | -2 | 7 | -1 | x | u | 23*
COc1cc(N=c2ssnc2Cl)cc(OC)c1 | -4 | -50 | x | x | x | x
